Values after ≈ are worked out from the molar mass of the structure shown.
What was measured:
Type in all cases: functional
[1] = tested on: Streptococcus pneumoniae; assay: Antibacterial activity against erythromycin-resistant Streptococcus pneumoniae AB11 expressing the ermB and mefA incubated for 24 hrs by broth dilution method
[2] = tested on: Staphylococcus aureus; assay: Antibacterial activity against erythromycin-susceptible Staphylococcus aureus ATCC 25923 incubated for 24 hrs by broth dilution method; conditions: ATCC 25923, 24 h
Method in brief: (§1)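 CLSI broth microdilution in cation-adjusted Mueller-Hinton broth. Twofold dilutions spanned 0.25–128 or 0.5–256 µg/mL, with CAM and AZM as controls. Log-phase bacteria were added and incubated 24 h at 37 °C. MIC was read by turbidity as the concentration of the last clear well.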

[3] = tested on: Streptococcus pneumoniae; assay: Antibacterial activity against erythromycin-resistant Streptococcus pneumoniae B1 expressing the ermB incubated for 24 hrs by broth dilution method
[4] = tested on: Streptococcus pyogenes; assay: Antibacterial activity against erythromycin-resistant Streptococcus pyogenes 2 clinical isolate incubated for 24 hrs by broth dilution method
[5] = tested on: Staphylococcus aureus; assay: Bactericidal activity against erythromycin-susceptible Staphylococcus aureus ATCC 25923 incubated for 24 hrs followed by re-plating on tryptic soy agar plates for 24 hrs by broth microdilution assay; conditions: ATCC 25923, 24 h
Method in brief: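 Built on the broth microdilution MIC set-up (CAMH, 24 h, 37 °C). After 24 h, contents of clear wells were plated on tryptic soy agar and incubated 24 h at 37 °C. MBC was taken as the lowest concentration giving no colonies.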

[6] = tested on: Pseudomonas aeruginosa; assay: Antibacterial activity against penicillin-susceptible Pseudomonas aeruginosa ATCC 27853 incubated for 24 hrs by broth dilution method; conditions: ATCC 27853, 24 h; method in brief: as §1
[7] = tested on: Streptococcus pyogenes; assay: Antibacterial activity against erythromycin-susceptible Streptococcus pyogenes 1 clinical isolate incubated for 24 hrs by broth dilution method; method in brief: as §1
[8] = tested on: Streptococcus pneumoniae; assay: Ratio of MBC to MIC for erythromycin-resistant Streptococcus pneumoniae AB11 expressing the ermB and mefA
[9] = tested on: Staphylococcus aureus; assay: Antibacterial activity against penicillin-resistant Staphylococcus aureus ATCC 31007 incubated for 24 hrs by broth dilution method; conditions: ATCC 31007, 24 h
[10] = tested on: Bacillus subtilis; assay: Antibacterial activity against penicillin-susceptible Bacillus subtilis ATCC 9372 incubated for 24 hrs by broth dilution method; conditions: ATCC 9372, 24 h; method in brief: as §1
[11] = tested on: Staphylococcus aureus; assay: Ratio of MBC to MIC for erythromycin-susceptible Staphylococcus aureus ATCC 25923
[12] = tested on: Streptococcus pneumoniae; assay: Bactericidal activity against erythromycin-resistant Streptococcus pneumoniae AB11 expressing the ermB and mefA incubated for 24 hrs followed by re-plating on tryptic soy agar plates for 24 hrs by broth microdilution assay
Method in brief: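 Follows the 24 h, 37 °C CAMH broth microdilution MIC plate; contents of clear wells plated onto tryptic soy agar and incubated 24 h at 37 °C; MBC taken as the lowest concentration giving no colonies.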

[13] = tested on: Escherichia coli; assay: Antibacterial activity against penicillin-susceptible Escherichia coli ATCC 25922 incubated for 24 hrs by broth dilution method; conditions: ATCC 25922, 24 h; method in brief: as §1
[14] = tested on: Staphylococcus aureus; assay: Antibacterial activity against methicillin-resistant Staphylococcus aureus ATCC 43300 incubated for 24 hrs by broth dilution method; conditions: ATCC 43300, 24 h
[15] = tested on: Staphylococcus aureus; assay: Ratio of MIC for CAM to MIC for test compound for antibacterial activity against methicillin-resistant Staphylococcus aureus ATCC 43300 incubated for 24 hrs by broth dilution method
Method in brief: (§2)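 Ratio of clarithromycin MIC to compound MIC. Both MICs come from CLSI broth microdilution in cation-adjusted Mueller-Hinton broth with 2-fold dilutions, log-phase inoculum and 24 h at 37 °C, read by turbidity as the last clear well.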

[16] = tested on: Streptococcus pyogenes; assay: Ratio of MIC for CAM to MIC for test compound for antibacterial activity against erythromycin-resistant Streptococcus pyogenes 2 clinical isolate incubated for 24 hrs by broth dilution method; method in brief: as §2
[17] = tested on: Streptococcus pneumoniae; assay: Ratio of MIC for CAM to MIC for test compound for antibacterial activity against erythromycin-resistant Streptococcus pneumoniae AB11 expressing the ermB and mefA incubated for 24 hrs by broth dilution method; method in brief: as §2
[18] = tested on: Staphylococcus aureus; assay: Ratio of MIC for CAM to MIC for test compound for antibacterial activity against penicillin-resistant Staphylococcus aureus ATCC 31007 incubated for 24 hrs by broth dilution method; method in brief: as §2
[19] = tested on: Streptococcus pneumoniae; assay: Ratio of MIC for CAM to MIC for test compound for antibacterial activity against erythromycin-resistant Streptococcus pneumoniae B1 expressing the ermB incubated for 24 hrs by broth dilution method; method in brief: as §2

Compound	MIC [1] [µg/mL]	MIC [2] [µg/mL]	MIC [3] [µg/mL]	MIC [4] [µg/mL]	MBC [5] [µg/mL]	MIC [6] [µg/mL]	MIC [7] [µg/mL]	Ratio [8]	MIC [9] [µg/mL]	MIC [10] [µg/mL]	Ratio [11]	MBC [12] [µg/mL]	MIC [13] [µg/mL]	MIC [14] [µg/mL]	Ratio [15]	Ratio [16]	Ratio [17]	Ratio [18]	Ratio [19]
CC[C@H]1OC(=O)[C@H](C)[C@@H](O[C@H]2C[C@@](C)(OC)[C@@H](O)[C@H](C)O2)[C@H](C)[C@@H](O[C@@H]2O[C@H](C)C[C@H](N(C)C)[C@H]2O)[C@](C)(OC)C[C@@H](C)C(=O)[C@H](C)[C@@H](O)[C@]1(C)O [CLARITHROMYCIN]	128 (≈ 171 µM)	≤ 0.25	> 256	256 (≈ 342 µM)	128 (≈ 171 µM)	32 (≈ 42.8 µM)	≤ 0.03	1	> 256	≤ 0.25	>512	128 (≈ 171 µM)	128 (≈ 171 µM)	> 256	–	–	–	–	–
CO[C@]1(C)C[C@@H](C)[C@H](O)[C@H](C)CN(C)C[C@@H](COCc2cn(-c3ccc(C(C)C)cc3)nn2)OC(=O)[C@H](C)[C@@H](O[C@H]2C[C@@](C)(OC)[C@@H](O)[C@H](C)O2)[C@H](C)[C@H]1O[C@@H]1O[C@H](C)C[C@H](N(C)C)[C@H]1O	16 (≈ 17.1 µM)	4 (≈ 4.28 µM)	16 (≈ 17.1 µM)	16 (≈ 17.1 µM)	–	128 (≈ 137 µM)	4 (≈ 4.28 µM)	–	32 (≈ 34.3 µM)	1 (≈ 1.07 µM)	–	–	64 (≈ 68.5 µM)	32 (≈ 34.3 µM)	8 - 16	8 - 16	8 - 16	8 - 16	8 - 16
CO[C@]1(C)C[C@@H](C)[C@H](O)[C@H](C)CN(C)[C@H](Cn2cc(-c3ccc(F)cc3)nn2)COC(=O)[C@H](C)[C@@H](O[C@H]2C[C@@](C)(OC)[C@@H](O)[C@H](C)O2)[C@H](C)[C@H]1O[C@@H]1O[C@H](C)C[C@H](N(C)C)[C@H]1O	128 (≈ 145 µM)	16 (≈ 18.2 µM)	128 (≈ 145 µM)	128 (≈ 145 µM)	–	128 (≈ 145 µM)	16 (≈ 18.2 µM)	–	128 (≈ 145 µM)	16 (≈ 18.2 µM)	–	–	> 128	256 (≈ 291 µM)	–	–	–	–	–
CO[C@]1(C)C[C@@H](C)[C@H](O)[C@H](C)CN(C)C[C@H](Cn2cc(-c3ccccn3)nn2)OC(=O)[C@H](C)[C@@H](O[C@H]2C[C@@](C)(OC)[C@@H](O)[C@H](C)O2)[C@H](C)[C@H]1O[C@@H]1O[C@H](C)C[C@H](N(C)C)[C@H]1O	256 (≈ 297 µM)	4 (≈ 4.63 µM)	> 256	128 (≈ 148 µM)	–	64 (≈ 74.2 µM)	1 (≈ 1.16 µM)	–	> 256	2 (≈ 2.32 µM)	–	–	128 (≈ 148 µM)	> 256	–	–	–	–	–
COc1ccc(-c2cn(C[C@H]3COC(=O)[C@H](C)[C@@H](O[C@H]4C[C@@](C)(OC)[C@@H](O)[C@H](C)O4)[C@H](C)[C@@H](O[C@@H]4O[C@H](C)C[C@H](N(C)C)[C@H]4O)[C@](C)(OC)C[C@@H](C)[C@H](O)[C@H](C)CN3C)nn2)cc1	64 (≈ 71.7 µM)	64 (≈ 71.7 µM)	256 (≈ 287 µM)	256 (≈ 287 µM)	–	> 128	4 (≈ 4.48 µM)	–	256 (≈ 287 µM)	32 (≈ 35.9 µM)	–	–	> 128	256 (≈ 287 µM)	–	–	–	–	–
COc1ccc(-n2cc(COC[C@@H]3CN(C)C[C@@H](C)[C@@H](O)[C@H](C)C[C@@](C)(OC)[C@H](O[C@@H]4O[C@H](C)C[C@H](N(C)C)[C@H]4O)[C@@H](C)[C@H](O[C@H]4C[C@@](C)(OC)[C@@H](O)[C@H](C)O4)[C@@H](C)C(=O)O3)nn2)cc1	128 (≈ 139 µM)	8 (≈ 8.68 µM)	256 (≈ 278 µM)	128 (≈ 139 µM)	–	128 (≈ 139 µM)	4 (≈ 4.34 µM)	–	256 (≈ 278 µM)	2 (≈ 2.17 µM)	–	–	128 (≈ 139 µM)	256 (≈ 278 µM)	–	–	–	–	–

— ChEMBL document CHEMBL4334458, “Design, synthesis and antibacterial evaluation of novel 15-membered 11a-azahomoclarithromycin derivatives with the 1, 2, 3-triazole side chain” (Eur J Med Chem, 2019)
